Data as given in ChEMBL document CHEMBL1138529, “Efficacy, pharmacokinetics, and metabolism of tetrahydroquinoline inhibitors of Plasmodium falciparum protein farnesyltransferase” (Antimicrob Agents Chemother, 2007).

Key:
[1] = Drug metabolism in bile duct cannulated Sprague-Dawley rat assessed as radioactive drug recovery in feces at 35 mg/kg, po after 18 hrs; assay type: ADME, organism-based; set-up: dose 35 mg/kg, route oral; conditions: in vivo
Outline: (§1)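 Male bile-duct- and jugular-cannulated Sprague-Dawley rats (~350 g, three per compound) given 35 mg/kg 14C-labelled compound orally (80 μCi/kg) in 3% EtOH-7% Tween 80-90% saline. Urine, feces and bile collected for 18 h, cages washed with methanol-water, animals autopsied; radioactivity per matrix by liquid scintillation counting as mean % of dose.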

[2] = tested on: Blood; experiment: Drug level in bile duct cannulated Sprague-Dawley rat blood at 35 mg/kg, po after 2 hrs; assay type: ADME, organism-based; set-up: dose 35 mg/kg, route oral; conditions: in vivo
Outline: (§2)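 Male Sprague-Dawley rats (~350 g), jugular vein and bile duct cannulated, 1 week recovery; three per compound dosed by oral gavage with 35 mg/kg in 3% EtOH-7% Tween 80-90% normal saline plus 80 μCi/kg 14C tracer. Plasma and blood cells sampled over 18 h; radioactivity by liquid scintillation, reported as mean μg base equivalents/g.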

[3] = tested on: Blood; experiment: Drug level in bile duct cannulated Sprague-Dawley rat blood at 35 mg/kg, po after 0.5 hrs; assay type: ADME, organism-based; set-up: dose 35 mg/kg, route oral; conditions: in vivo; outline: as §2
[4] = tested on: Rattus norvegicus; experiment: Plasma concentration in bile duct cannulated Sprague-Dawley rat at 35 mg/kg, po after 6 hrs; assay type: ADME, organism-based; set-up: dose 35 mg/kg, route oral; conditions: in vivo
Outline: (§3)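 Male Sprague-Dawley rats, about 350 g, with jugular and bile-duct cannulae, allowed 1 week recovery; three per compound. Oral gavage 35 mg/kg in 3% EtOH-7% Tween 80-90% saline with 80 μCi/kg 14C tracer. Monitored 18 h. Plasma and blood-cell radioactivity measured by liquid scintillation counting and given as μg base equivalents/g.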

[5] = Drug metabolism in bile duct cannulated Sprague-Dawley rat assessed as radioactive drug recovery in carcass at 35 mg/kg, po after 18 hrs; assay type: ADME, organism-based; set-up: dose 35 mg/kg, route oral; conditions: in vivo; outline: as §1
[6] = tested on: Rattus norvegicus; experiment: Plasma concentration in bile duct cannulated Sprague-Dawley rat at 35 mg/kg, po after 0.5 hrs; assay type: ADME, organism-based; set-up: dose 35 mg/kg, route oral; conditions: in vivo; outline: as §3
[7] = tested on: Blood; experiment: Drug level in bile duct cannulated Sprague-Dawley rat blood at 35 mg/kg, po after 4 hrs; assay type: ADME, organism-based; set-up: dose 35 mg/kg, route oral; conditions: in vivo; outline: as §2
[8] = tested on: Blood; experiment: Drug level in bile duct cannulated Sprague-Dawley rat blood at 35 mg/kg, po after 3 hrs; assay type: ADME, organism-based; set-up: dose 35 mg/kg, route oral; conditions: in vivo; outline: as §2
[9] = tested on: Rattus norvegicus; experiment: Plasma concentration in bile duct cannulated Sprague-Dawley rat at 35 mg/kg, po after 18 hrs; conditions: in vivo
[10] = tested on: Rattus norvegicus; experiment: Toxicity in bile duct cannulated Sprague-Dawley rat assessed as incidence of adverse events at 35 mg/kg, po after 18 hrs; assay type: organism-based; set-up: dose 35 mg/kg, route oral; conditions: in vivo; outline: as §3
[11] = tested on: Blood; experiment: Drug level in bile duct cannulated Sprague-Dawley rat blood at 35 mg/kg, po after 6 hrs; assay type: ADME, organism-based; set-up: dose 35 mg/kg, route oral; conditions: in vivo; outline: as §2
[12] = tested on: Rattus norvegicus; experiment: Plasma concentration in bile duct cannulated Sprague-Dawley rat at 35 mg/kg, po after 2 hrs; assay type: ADME, organism-based; set-up: dose 35 mg/kg, route oral; conditions: in vivo; outline: as §3
[13] = tested on: Blood; experiment: Drug level in bile duct cannulated Sprague-Dawley rat blood at 35 mg/kg, po after 18 hrs; assay type: ADME, organism-based; set-up: dose 35 mg/kg, route oral; conditions: in vivo; outline: as §2
[14] = tested on: Blood; experiment: Drug level in bile duct cannulated Sprague-Dawley rat blood at 35 mg/kg, po after 1 hr; assay type: ADME, organism-based; set-up: dose 35 mg/kg, route oral; conditions: in vivo; outline: as §2
[15] = tested on: Rattus norvegicus; experiment: Plasma concentration in bile duct cannulated Sprague-Dawley rat at 35 mg/kg, po after 3 hrs; assay type: ADME, organism-based; set-up: dose 35 mg/kg, route oral; conditions: in vivo; outline: as §3
[16] = tested on: Rattus norvegicus; experiment: Drug metabolism in bile duct cannulated Sprague-Dawley rat assessed as radioactive drug recovery at 35 mg/kg, po after 18 hrs; assay type: ADME, organism-based; set-up: dose 35 mg/kg, route oral; conditions: in vivo; outline: as §1
[17] = Drug metabolism in bile duct cannulated Sprague-Dawley rat assessed as radioactive drug recovery in gastrointestinal tract at 35 mg/kg, po after 18 hrs; assay type: ADME, organism-based; set-up: dose 35 mg/kg, route oral; conditions: in vivo; outline: as §1
[18] = tested on: Rattus norvegicus; experiment: Plasma concentration in bile duct cannulated Sprague-Dawley rat at 35 mg/kg, po after 1 hr; assay type: ADME, organism-based; set-up: dose 35 mg/kg, route oral; conditions: in vivo; outline: as §3
[19] = tested on: Rattus norvegicus; experiment: Plasma concentration in bile duct cannulated Sprague-Dawley rat at 35 mg/kg, po after 4 hrs; assay type: ADME, organism-based; set-up: dose 35 mg/kg, route oral; conditions: in vivo; outline: as §3
[20] = Drug metabolism in bile duct cannulated Sprague-Dawley rat assessed as radioactive drug recovery in urine at 35 mg/kg, po after 18 hrs; assay type: ADME, organism-based; set-up: dose 35 mg/kg, route oral; conditions: in vivo; outline: as §1
[21] = Drug metabolism in bile duct cannulated Sprague-Dawley rat assessed as radioactive drug recovery in bile at 35 mg/kg, po after 18 hrs; assay type: ADME, organism-based; set-up: dose 35 mg/kg, route oral; conditions: in vivo; outline: as §1
[22] = Elimination half life in BALB/c mouse at 50 mg/kg, po; assay type: ADME, organism-based; set-up: dose 50 mg/kg, route oral; conditions: in vivo, read-out: beta t1/2
Outline: (§4)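 50 mg/kg by oral gavage in 3% EtOH-7% Tween 80-90% normal saline to groups of three females (BALB/c mice, 8–10 weeks, tail bleed; Sprague-Dawley rats, 10–12 weeks, saphenous vein). Plasma extracted with acetonitrile/internal standard, LC/MS; means of three animals. Oral elimination half-life depends on absorption rate as well as elimination.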

[23] = AUC in Sprague-Dawley rat at 50 mg/kg, po; assay type: ADME, organism-based; set-up: dose 50 mg/kg, route oral; conditions: plasma
Outline: (§5)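 Three female BALB/c mice (lines for mice, 8–10 weeks) or three female Sprague-Dawley rats (10–12 weeks) per group; 50 mg/kg oral gavage in 3% EtOH-7% Tween 80-90% normal saline. Plasma sampled at set times (tail bleed in mice, saphenous vein in rats), extracted with acetonitrile plus internal standard, quantified by LC/MS; AUC as mean of three animals.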

[24] = Elimination half life in Sprague-Dawley rat at 50 mg/kg, po; assay type: ADME, organism-based; set-up: dose 50 mg/kg, route oral; conditions: in vivo, read-out: beta t1/2; outline: as §4
[25] = tested on: Mus musculus; experiment: Toxicity in BALB/c mouse at 50 mg/kg, po; assay type: organism-based; set-up: dose 50 mg/kg, route oral; conditions: in vivo
[26] = Cmax in Sprague-Dawley rat at 50 mg/kg, po; assay type: ADME, organism-based; set-up: dose 50 mg/kg, route oral; conditions: in vivo; outline: as §4
[27] = Metabolic stability in mouse liver microsomes; assay type: ADME, Microsome
Outline: (§6)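 Pooled female liver microsomes at 0.5 mg/ml in 0.1 M potassium phosphate pH 7.4, 3 mM MgCl2, 1 mM EDTA, with NADPH regenerating system (1 mM NADP+, 5 mM glucose-6-phosphate, 1 U/ml G6PDH). Preincubated 10 min at 37°C, then compound added to 1 μM final. Time points quenched with 3 volumes acetonitrile plus internal standard; parent quantified by LC/MS; half-life reported.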

[28] = Permeability from apical to basolateral side in human Caco-2 cells; assay type: ADME, cell-based; conditions: read-out: permeability
[29] = tested on: Rattus norvegicus; experiment: Toxicity in Sprague-Dawley rat at 50 mg/kg, po; assay type: organism-based; set-up: dose 50 mg/kg, route oral; conditions: in vivo
Outline: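 Female Sprague-Dawley rats, 10-12 weeks, three per group. 50 mg/kg oral gavage in 3% EtOH-7% Tween 80-90% normal saline. Saphenous vein plasma sampled over time, and animals observed for adverse reactions.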

[30] = tested on: Mus musculus; experiment: Plasma concentration in BALB/c mouse at 50 mg/kg, po; assay type: ADME, organism-based; set-up: dose 50 mg/kg, route oral; conditions: in vivo
Outline: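 Female BALB/c mice, 8-10 weeks, three per group. Single 50 mg/kg oral gavage in 3% EtOH-7% Tween 80-90% normal saline. Plasma collected by tail bleed at set times, frozen at −20°C, acetonitrile-extracted with internal standard, quantified by LC/MS.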

[31] = AUC in BALB/c mouse at 50 mg/kg, po; assay type: ADME, organism-based; set-up: dose 50 mg/kg, route oral; conditions: plasma; outline: as §5
[32] = Cmax in BALB/c mouse at 50 mg/kg, po; assay type: ADME, organism-based; set-up: dose 50 mg/kg, route oral; conditions: in vivo; outline: as §4
[33] = Metabolic stability in rat liver microsomes; assay type: ADME, Microsome; outline: as §6
[34] = Permeability from basolateral to apical side in human Caco-2 cells; assay type: ADME, cell-based; conditions: read-out: permeability
Outline: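 Caco-2 clone TC7 grown on laminin-coated porous inserts and used 19-21 days after seeding; integrity checked by TEER and [3H]mannitol flux. Monolayers equilibrated 30 min at 37°C in HBSS/5 mM HEPES pH 7.4. Compound at 50 μM final added to basolateral donor side. Apical receiver sampled at 60 min, 37°C with shaking; LC/MS; Papp calculated from 60-min concentrations.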

Structure (SMILES): Cn1cncc1CN1CC(N(CC2CCN(C(=O)OC(C)(C)C)CC2)S(=O)(=O)c2ccccn2)Cc2cc([14C]#N)ccc21 (centres undefined)
- Drug uptake [1]: 26.7%
- Drug uptake [2]: 1.03 ug base equiv/g
- Drug uptake [3]: 0.442 ug base equiv/g
- Cp [4]: 1.23 ug base equiv/g
- Drug uptake [5]: 9.7%
- Cp [6]: 1.5 ug base equiv/g
- Drug uptake [7]: 0.729 ug base equiv/g
- Drug uptake [8]: 0.821 ug base equiv/g
- Cp [9]: 0.34 ug base equiv/g
- Activity [10]: Non-toxic
- Drug uptake [11]: 0.623 ug base equiv/g
- Cp [12]: 2.14 ug base equiv/g
- Drug uptake [13]: 0.344 ug base equiv/g
- Drug uptake [14]: 0.909 ug base equiv/g
- Cp [15]: 2.2 ug base equiv/g
- Drug uptake [16]: 92.2%
- Drug uptake [17]: 18.2%
- Cp [18]: 2.01 ug base equiv/g
- Cp [19]: 1.92 ug base equiv/g
- Drug uptake [20]: 4.3%
- Drug uptake [21]: 26.2%

Structure (SMILES): Cn1cnc(S(=O)(=O)N(Cc2ccc(C(F)(F)F)o2)C2Cc3cc(C#N)ccc3N(Cc3cncn3C)C2)c1 (centres undefined)
- half-life [22]: 30 min
- AUC [23]: 5.42 µM·h
- half-life [24]: 26 min
- Activity [25]: Non-toxic
- Cmax [26]: 3.4 µM
- half-life [27]: 3.4 min
- Papp A→B [28]: 0.7 ×10⁻⁶ cm/s
- Activity [29]: Non-toxic
- concentration [30]: 3.9 µM
- AUC [31]: 4.55 µM·h
- Cmax [32]: 3.9 µM
- half-life [33]: 16 min
- Papp B→A [34]: 72.5 ×10⁻⁶ cm/s
